# Experimental data pooled from the literature.
# Each line is one published result; the experiments were not run side by side.
# Target: Serine/threonine-protein kinase 32A (STK32A, Homo sapiens, UniProt Q8WU08)
Structure (SMILES),test,setting,remaining binding [%]
CN(C(=O)c1ccccc1)c1cc(N(C)c2ccc3c(c2)CCc2ccc(C(=O)NCCN4CCOCC4)cc2C3=O)ccc1F,"cell-free assay, competition with immobilised ligand",1 µM,68
O=C(c1ccc(Nc2ncc(Cl)c(-c3cc4ccccc4s3)n2)cc1)N1CCC(N2CCCC2)CC1,"binding, competition with immobilised ligand",1 µM,68
CN(C)c1ncc(F)c(-c2cnn3ncccc23)n1,binding,1 µM,100
COc1cnc(Nc2cccc(S(N)(=O)=O)c2)nc1N1CCN(c2ccccc2)CC1,"binding, competition with immobilised ligand",1 µM,94
C[C@H]1CCN(c2nccc(-c3cnn4ncccc34)n2)C1,binding,1 µM,64
c1cncc(-c2cccc(Nc3nccc(NC4CCCCC4)n3)c2)c1,"binding, competition with immobilised ligand",10 µM,69
O=C(NCCCN1CCOCC1)c1ccc(Nc2ncc(Cl)c(-c3ccc(Cl)s3)n2)cc1,"binding, competition with immobilised ligand",1 µM,93
Cc1cnn2ncc(-c3ccnc(N(C)C)n3)c2c1,binding,1 µM,71
Cc1c[nH]c2nccc(Oc3c(F)cc(Nc4cc(Cl)nc(N)n4)cc3F)c12,"cell-free assay, competition with immobilised ligand",0.1 µM,86
COc1cnc(Nc2cccc(S(N)(=O)=O)c2)nc1N1CCN(c2ccccc2)C(=O)C1,"binding, competition with immobilised ligand",1 µM,98
CN(c1ccnc(CNc2nc(Nc3ccc4c(c3)CC(=O)N4)ncc2C(F)(F)F)n1)S(C)(=O)=O,"cell-free assay, competition with immobilised ligand",1 µM,72
COc1ccnn2ncc(-c3ccnc(N(C)C)n3)c12,binding,1 µM,74
C[C@@H](c1ccc(-n2cnc3c(N)ncnc32)cc1)N1CCc2nn(C)c(Cc3ccccc3)c2C1=O,"binding, competition with immobilised ligand",0.1 µM,94
C=CC(=O)N1CCC(C(=O)NCC(=O)N2CCN(c3nc(-c4cnc(N)nc4C(F)F)nc(N4CCOCC4)n3)CC2)CC1,"binding, competition with immobilised ligand",1 µM,91
N#CC1(c2ccccn2)CCN(Cc2cc(C(=O)N3CCCC3)c(=O)n3ccccc23)CC1,"cell-free assay, competition with immobilised ligand",1 µM,98
Nc1ncc2c(n1)-c1c([nH]c3ccc(C#CC4CC4)cc13)CCCC2,"binding, competition with immobilised ligand",1 µM,80
CNC(=O)Nc1ccc2c(c1)CC[C@@]21OC(=O)N(CC(=O)N(Cc2ccc(F)cc2)[C@@H](C)C(F)(F)F)C1=O,"binding, competition with immobilised ligand",1 µM,88
O=C(NCCCN1CCOCC1)c1ccc(Nc2nccc(-c3cc4ccccc4s3)n2)cc1,"binding, competition with immobilised ligand",1 µM,100
CN(c1nccc(-c2cnn3ncccc23)n1)C1CC1,binding,1 µM,100
NS(=O)(=O)c1cc(NC(=O)Cc2ccccc2)ccc1Oc1cccc(Cl)c1,"cell-free assay, competition with immobilised ligand",1 µM,100
N[C@H]1CCN(c2nccc(-c3cnn4ncccc34)n2)C1,binding,1 µM,87
O=C(Nc1c[nH]nc1C(=O)NC1CCNCC1)c1cc(F)cc(F)c1,"binding, competition with immobilised ligand",1 µM,95
